Calls of active or inactive are those of the source. The rule behind the calls is not given here. A value given as a limit tells only on which side of the number the result lay.

The values that follow come from ChEMBL document CHEMBL4406830, “Galloyl esters of trans-stilbenes are inhibitors of FASN with anticancer activity on non-small cell lung cancer cells” (Eur J Med Chem, 2019).

For series [1], the system named is NCI-H1703. Nature of the series: Antiproliferative activity against human NCI-H1703 cells expressing FASN assessed as growth inhibition at 25 uM after 72 hrs by MTS assay relative to control. It counts as functional. The conditions noted are these: NCI-H1703, 72 h. An outline of the steps:
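H1703 cells were treated with a single 25 µM concentration for 72 h. Viability was measured by MTS at 490 nm, with 0.1% DMSO and media-only correction, relative to untreated control. Mean ± SD of n = 3 independent determinations, unpaired t test against control.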

Series [2] has as its system NCI-H1703. Nature of the series: Antiproliferative activity against human NCI-H1703 cells expressing FASN assessed as reduction in cell viability after 72 hrs by MTS assay. The series is classed as functional, cell-based. The conditions noted are these: NCI-H1703, 72 h. An outline of the steps:
(§1)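 ATCC-sourced cells. H1299, H1650, H1703 and PC-9 were grown in RPMI 1640 with 10% FBS. A549 was grown in high-glucose DMEM with 10% FBS and 1 mM pyruvate. SAEC was grown in BEGM. Cells were seeded at 3 × 10^3 per well (H1650 3.5 × 10^3) and left to attach overnight. Serial dilutions from DMSO stocks were added, 0.1% DMSO final, for 72 h at 37 °C, 5% CO2. Medium was replaced, MTS added, and A490 read after 2 h. IC50 was taken from % viability versus log concentration, 3 experiments.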

A short description of series [3]: Selectivity index, ratio of IC50 for human SAE cells lacking FASN expression to IC50 for human NCI-H1703 cells expressing FASN. In a few lines: (§2)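 Index is the SAEC IC50 divided by the IC50 in the FASN-expressing NSCLC line. IC50s came from MTS viability after 72 h exposure at 37 °C, 5% CO2, DMSO 0.1% v/v. Absorbance was read at 490 nm after 2 h. The fit was % viability against log concentration, with 4 technical repeats and 3 independent experiments. NSCLC lines were grown in RPMI/10% FBS; SAEC in BEGM.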

For another series, the system named is NCI-H1650. Nature of the series: Antiproliferative activity against human NCI-H1650 cells expressing FASN assessed as reduction in cell viability after 72 hrs by MTS assay. The series is classed as functional, cell-based. As to conditions: NCI-H1650, 72 h. An outline of the steps:
as §1

For series [4], the target named is Fatty acid synthase (Homo sapiens) (UniProt P49327). Nature of the series: Inhibition of full length human FASN transfected in HeLa cell lysates at 10 uM using acetyl Co-A/malonyl Co-A as substrate preincubated with enzyme for 2 hrs followed by substrate addition measured after 10 mins in presence of NADPH by microplate reader analysis. The series is classed as subcellular. The conditions noted are these: Lysate. In a few lines: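 Human FASN was made by in vitro translation from a FASN plasmid. Lysate was diluted 3:7 in 100 mM potassium phosphate, pH 6.5, 1 mM EDTA. It was preincubated with compound (10 µM final) for 2 h at 37 °C. Buffer containing acetyl-CoA (55 µM) and NADPH (330 µM) was added, then the reaction was started with malonyl-CoA (500 µM stock). A340 was read at 0 and 10 min; triplicates.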

For a further series, the system named is PC-9. Nature of the series: Antiproliferative activity against human PC9 cells harboring FASN expression and EGFR delE746-A750 mutant assessed as cell viability at 2 uM after 72 hrs in presence of exogenous lipid concentrate by MTS assay. The series is classed as functional, cell-based. An outline of the steps:
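Cells were treated as in the MTS viability assay. After 6 h, chemically defined lipid concentrate was added to 2% v/v final. Incubation continued for a further 72 h, then viability was read by MTS at 490 nm. Cells were treated at 2 µM (PC-9) or 1 µM (H1703). Mean ± SD, n = 3, compared with compound alone.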

For series [5], the target named is Fatty acid synthase (Homo sapiens) (UniProt P49327). Nature of the series: Inhibition of FASN in human NCI-H1703 cells expressing FASN assessed as disruption of AKT/FASN positive feedback loop by measuring decrease in FASN expression after 48 hrs by Western immunoblot assay. The series is classed as cell-based. An outline of the steps:
(§3)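 PC-9 or H1703 cells were seeded at 8 × 10^5 per 100 mm dish and treated for 48 h at 1 or 5 µM (or 5, 50 and 100 µM). RIPA lysates were BCA-quantified and run on 8% SDS-PAGE, then transferred to PVDF. Blots were probed for FASN, AKT, phospho-AKT S473 and GAPDH and detected by ECL. Bands were quantified by densitometry and normalised to vehicle control.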

Series [6] has the same target. Nature of the series: Inhibition of FASN in human NCI-H1703 cells expressing FASN assessed as disruption of AKT/FASN positive feedback loop by measuring decrease in AKT expression at 5 uM after 48 hrs by Western immunoblot based densitometric assay relative to control. It counts as cell-based. An outline of the steps:
as §3

For series [7] the target is unchanged. As to the kind of experiment: Inhibition of FASN in human PC9 cells harboring FASN expression and EGFR delE746-A750 mutant assessed as disruption of AKT/FASN positive feedback loop by measuring FASN expression at 2 uM after 48 hrs in presence of exogenous lipid concentrate by Western immunoblot based densitometric assay relative to control. It counts as cell-based. In a few lines:
(§4)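 PC-9 (2 µM) or H1703 (1 µM) cells were treated with compound, with or without lipid concentrate (1% v/v per figure legend), for 48 h. Cells were lysed in RIPA buffer and lysates run on SDS-PAGE western blots for FASN, AKT, phospho-AKT S473 and GAPDH. Bands were quantified by densitometry and normalised to untreated control.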

Series [8] has the same target. Nature of the series: Inhibition of FASN in human NCI-H1703 cells expressing FASN assessed as disruption of AKT/FASN positive feedback loop by measuring decrease in FASN expression at 1 uM after 48 hrs in presence of exogenous lipid concentrate by Western immunoblot based densitometric assay relative to control. It counts as cell-based. In a few lines:
as §4

Series [9] has the same target. Nature of the series: Inhibition of FASN in human PC9 cells harboring FASN expression and EGFR delE746-A750 mutant assessed as disruption of AKT/FASN positive feedback loop by measuring decrease in ratio of phosphoAKT/AKT expression at 2 uM after 48 hrs by Western immunoblot based densitometric assay relative to control. It counts as cell-based. An outline of the steps:
as §4

For series [10] the target is unchanged. Nature of the series: Inhibition of FASN in human PC9 cells harboring FASN expression and EGFR delE746-A750 mutant assessed as disruption of AKT/FASN positive feedback loop by measuring ratio of phosphoAKT/AKT expression at 2 uM after 48 hrs in presence of exogenous lipid concentrate by Western immunoblot based densitometric assay relative to control. It counts as cell-based. An outline of the steps: as §4

Series [11] shares this target. As to the kind of experiment: Inhibition of FASN in human NCI-H1703 cells expressing FASN assessed as disruption of AKT/FASN positive feedback loop by measuring ratio of phosphoAKT/AKT expression at 1 uM after 48 hrs in presence of exogenous lipid concentrate by Western immunoblot based densitometric assay relative to control. It counts as cell-based. An outline of the steps: as §4

Series [12] in a line: Selectivity index, ratio of IC50 for human SAE cells lacking FASN expression to IC50 for human PC9 cells harboring FASN expression and EGFR delE746-A750 mutant. In a few lines: as §2
Series [13] in a line: Selectivity index, ratio of IC50 for human SAE cells lacking FASN expression to IC50 for human A549 cells expressing FASN. An outline of the steps:
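The ratio IC50(SAEC)/IC50(NSCLC line) was calculated from 72 h MTS viability IC50 values.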

Series [14] is described as follows: Ratio of compound kinetic solubility to [1,1'-Biphenyl]-4,4'-diyl bis(3,4,5-trihydroxybenzoate)] kinetic solubility in universal buffer at pH 7.4 measured at 25 degC after 24 hrs by UV/Visible spectroscopic analysis. The series is classed as physicochemical. As to conditions: pH 7.4, 24 h.

Chain of Fatty acid synthase (Homo sapiens) (P49327 whole entry, looked up): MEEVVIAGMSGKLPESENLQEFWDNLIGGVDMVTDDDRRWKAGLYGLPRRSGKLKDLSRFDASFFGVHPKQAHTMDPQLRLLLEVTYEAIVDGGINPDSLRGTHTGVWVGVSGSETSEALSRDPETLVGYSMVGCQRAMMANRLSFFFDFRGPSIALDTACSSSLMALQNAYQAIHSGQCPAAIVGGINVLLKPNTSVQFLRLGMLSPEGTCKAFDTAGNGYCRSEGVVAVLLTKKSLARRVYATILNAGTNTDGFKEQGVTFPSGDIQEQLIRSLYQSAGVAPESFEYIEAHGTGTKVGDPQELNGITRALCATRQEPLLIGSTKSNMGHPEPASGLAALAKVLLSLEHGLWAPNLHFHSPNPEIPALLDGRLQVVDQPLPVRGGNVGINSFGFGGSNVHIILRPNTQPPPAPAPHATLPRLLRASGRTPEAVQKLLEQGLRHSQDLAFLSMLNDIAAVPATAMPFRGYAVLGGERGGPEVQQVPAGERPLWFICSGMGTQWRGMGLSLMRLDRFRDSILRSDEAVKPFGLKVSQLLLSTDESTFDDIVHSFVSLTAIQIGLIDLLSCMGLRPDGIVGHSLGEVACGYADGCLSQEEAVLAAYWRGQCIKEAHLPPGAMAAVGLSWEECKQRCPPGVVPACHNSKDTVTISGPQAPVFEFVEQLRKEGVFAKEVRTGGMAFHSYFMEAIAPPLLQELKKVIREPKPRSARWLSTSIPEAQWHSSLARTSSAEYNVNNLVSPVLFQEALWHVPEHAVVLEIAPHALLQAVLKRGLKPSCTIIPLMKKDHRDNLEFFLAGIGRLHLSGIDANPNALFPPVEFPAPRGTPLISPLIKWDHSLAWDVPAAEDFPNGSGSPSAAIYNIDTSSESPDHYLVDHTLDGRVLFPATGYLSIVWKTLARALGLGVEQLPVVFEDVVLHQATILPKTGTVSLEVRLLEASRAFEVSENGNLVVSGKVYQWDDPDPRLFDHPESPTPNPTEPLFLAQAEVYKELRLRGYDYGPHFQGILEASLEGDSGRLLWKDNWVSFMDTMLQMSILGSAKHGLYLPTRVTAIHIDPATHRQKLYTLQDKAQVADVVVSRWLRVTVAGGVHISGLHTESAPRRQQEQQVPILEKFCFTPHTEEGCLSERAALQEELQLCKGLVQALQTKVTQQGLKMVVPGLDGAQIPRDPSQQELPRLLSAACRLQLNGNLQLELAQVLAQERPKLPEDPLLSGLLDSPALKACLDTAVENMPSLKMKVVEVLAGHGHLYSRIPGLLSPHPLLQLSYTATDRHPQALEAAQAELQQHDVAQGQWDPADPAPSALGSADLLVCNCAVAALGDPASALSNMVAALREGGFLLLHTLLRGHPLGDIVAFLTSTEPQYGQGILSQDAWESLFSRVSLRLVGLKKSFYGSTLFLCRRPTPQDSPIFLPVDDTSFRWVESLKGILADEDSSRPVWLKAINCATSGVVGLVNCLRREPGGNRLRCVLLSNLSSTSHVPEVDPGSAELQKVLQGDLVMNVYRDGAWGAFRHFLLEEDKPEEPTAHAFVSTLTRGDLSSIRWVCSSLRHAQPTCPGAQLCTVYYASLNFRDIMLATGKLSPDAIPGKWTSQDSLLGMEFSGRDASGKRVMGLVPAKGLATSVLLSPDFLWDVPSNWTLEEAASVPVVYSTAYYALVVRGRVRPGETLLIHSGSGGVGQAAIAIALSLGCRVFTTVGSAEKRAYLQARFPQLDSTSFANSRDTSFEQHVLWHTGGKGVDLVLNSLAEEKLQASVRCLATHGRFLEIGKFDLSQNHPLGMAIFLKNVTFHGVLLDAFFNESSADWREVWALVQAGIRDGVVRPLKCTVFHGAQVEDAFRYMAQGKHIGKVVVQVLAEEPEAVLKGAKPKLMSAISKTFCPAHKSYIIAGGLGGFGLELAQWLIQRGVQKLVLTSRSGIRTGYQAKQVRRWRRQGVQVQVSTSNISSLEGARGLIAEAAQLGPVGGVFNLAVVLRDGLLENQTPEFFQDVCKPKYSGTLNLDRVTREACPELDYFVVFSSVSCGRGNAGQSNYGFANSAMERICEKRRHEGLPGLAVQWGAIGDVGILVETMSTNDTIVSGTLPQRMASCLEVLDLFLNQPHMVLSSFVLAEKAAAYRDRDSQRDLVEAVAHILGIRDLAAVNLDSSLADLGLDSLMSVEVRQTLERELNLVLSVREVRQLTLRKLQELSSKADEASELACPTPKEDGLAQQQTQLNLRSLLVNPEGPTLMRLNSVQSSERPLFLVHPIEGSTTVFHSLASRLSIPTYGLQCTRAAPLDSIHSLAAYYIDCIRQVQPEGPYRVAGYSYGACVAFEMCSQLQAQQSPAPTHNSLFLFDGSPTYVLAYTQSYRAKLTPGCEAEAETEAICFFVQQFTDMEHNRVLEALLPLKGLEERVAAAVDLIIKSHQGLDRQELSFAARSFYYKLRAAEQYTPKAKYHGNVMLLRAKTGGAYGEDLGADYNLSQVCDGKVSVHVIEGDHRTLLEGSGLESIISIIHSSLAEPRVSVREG

Consider `O=C(Oc1ccc(/C=C/c2ccc(OC(=O)c3cc(O)c(O)c(O)c3)cc2)cc1)c1cc(O)c(O)c(O)c1`, for which the inhibition at 25 µM in the series with NCI-H1703 [1] was over 50%. The results for the IC50 in the series with NCI-H1703 [2] and with NCI-H1650 were 0.97 µM and 2.5 µM, respectively. For the same molecule, the entries for the “Ratio IC50” value in series [3], in series [12] and in [13] were 5.2, 2.2 and 2.4, respectively. Moreover, the inhibition result in [4] is “Active”. Besides, the inhibition entry in the series with PC-9 was “inactive”. Also, the inhibition result in series [5] is “Dose-dependent effect”. For the same molecule, the Ratio worked out at 0.01 in series [6]; 0.55 in series [7]; 0.74 in series [8]; 0.13 in series [9]; 0.57 in series [10]; 0.62 in series [11]. For the same molecule, in series [14], the Ratio is 6 to 15.

Consider `O=C(Oc1ccc(/C=C/c2cccc(OC(=O)c3cc(O)c(O)c(O)c3)c2)cc1)c1cc(O)c(O)c(O)c1`, for which the inhibition at 25 µM in the series on NCI-H1703 [1] was over 50%. The figures for the IC50 in the series with NCI-H1703 [2] and in the series with NCI-H1650 were 1.28 µM and 12.7 µM, respectively. For the same molecule, the “Ratio IC50” value in [3] was found to be 5.3; in [12], 1.4; in series [13], 3. In [4], the inhibition result was “Active”. In addition, the inhibition entry in the series on PC-9 was “inactive”. In series [5], the inhibition result was “Dose-dependent effect”. For the same molecule, the Ratio in series [6] worked out at 0.11; in series [7] it was 0.62; in series [8], 1.64; in [9], 0.12; in [10], 0.87; in series [11], 0.61. Moreover, in series [14], the Ratio was found to be 15.
